According to ChEMBL document CHEMBL3588757, “Structure-based design, synthesis and biological testing of piperazine-linked bis-epipodophyllotoxin etoposide analogs” (Bioorg Med Chem, 2015):

Legend:
NCI-H23 = assay: Cytotoxicity against human NCI-H23 cells assessed as cell growth at 0.5 uM by SRB assay; type: functional; conditions: read-out: Activity
MDA-MB-435 [1] = assay: Cytotoxicity against human MDA-MB-435 cells assessed as cell growth at 5 uM by SRB assay; type: functional; conditions: read-out: Activity
CCRF-CEM = assay: Cytotoxicity against human CCRF-CEM cells assessed as cell growth at 5 uM by SRB assay; type: functional; conditions: read-out: Activity
SNB-75 [2] = assay: Cytotoxicity against human SNB75 cells assessed as cell growth at 0.005 uM by SRB assay; type: functional; conditions: read-out: Activity
NCI-H322M [3] = assay: Cytotoxicity against human NCI-H322M cells assessed as cell growth at 0.005 uM by SRB assay; type: functional; conditions: read-out: Activity
HOP-62 [4] = assay: Cytotoxicity against human HOP62 cells assessed as cell growth at 5 uM by SRB assay; type: functional; conditions: read-out: Activity
Method in brief: (§1)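 Measured in the NCI-60 human tumour cell line panel using five-dose testing. Growth was recorded at each dose for each cell line, and a GI50 was derived for each line.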

DU-145 = assay: Cytotoxicity against human DU145 cells assessed as cell growth at 0.05 uM by SRB assay; type: functional; conditions: read-out: Activity; method in brief: as §1
PC-3 = assay: Cytotoxicity against human PC3 cells assessed as cell growth at 0.005 uM by SRB assay; type: functional; conditions: read-out: Activity
HOP-62 [5] = assay: Cytotoxicity against human HOP62 cells assessed as cell growth at 0.5 uM by SRB assay; type: functional; conditions: read-out: Activity; method in brief: as §1
RXF 393 = assay: Cytotoxicity against human RXF393 cells by SRB assay; type: functional
Method in brief: (§2)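 NCI-60 panel screen; 5-dose testing giving GI50 per cell line, plus a single 10 µM one-dose test. Method details not given beyond the NCI screen.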

TK-10 [6] = assay: Cytotoxicity against human TK10 cells assessed as cell growth at 0.005 uM by SRB assay; type: functional; conditions: read-out: Activity
CAKI-1 = assay: Cytotoxicity against human Caki1 cells assessed as cell growth at 5 uM by SRB assay; type: functional; conditions: read-out: Activity
A498 = assay: Cytotoxicity against human A498 cells assessed as cell growth at 0.05 uM by SRB assay; type: functional; conditions: read-out: Activity
NCI-H322M [7] = assay: Cytotoxicity against human NCI-H322M cells assessed as cell growth at 50 uM by SRB assay; type: functional; conditions: read-out: Activity
TK-10 [8] = assay: Cytotoxicity against human TK10 cells by SRB assay; type: functional; method in brief: as §2
HL-60(TB) [9] = assay: Cytotoxicity against human HL-60(TB) cells assessed as cell growth at 0.05 uM by SRB assay; type: functional; conditions: read-out: Activity; method in brief: as §1
MDA-MB-468 [10] = assay: Cytotoxicity against human MDA-MB-468 cells assessed as cell growth at 0.5 uM by SRB assay; type: functional; conditions: read-out: Activity
MDA-MB-435 [11] = assay: Cytotoxicity against human MDA-MB-435 cells by SRB assay; type: functional; method in brief: as §2
K562 [12] = assay: Cytotoxicity against human K562 cells assessed as cell growth inhibition after 72 hrs by MTS assay; type: functional, cell-based; conditions: K562, 72 h
COLO 205 = assay: Cytotoxicity against human COLO205 cells assessed as cell growth at 50 uM by SRB assay; type: functional; conditions: read-out: Activity
T47D = assay: Cytotoxicity against human T47D cells assessed as cell growth at 0.05 uM by SRB assay; type: functional; conditions: read-out: Activity
SNB-19 [13] = assay: Cytotoxicity against human SNB19 cells by SRB assay; type: functional; method in brief: as §2
HCT-116 = assay: Cytotoxicity against human HCT116 cells assessed as cell growth at 0.5 uM by SRB assay; type: functional; conditions: read-out: Activity; method in brief: as §1
RPMI-8226 = assay: Cytotoxicity against human RPMI8226 cells assessed as cell growth at 50 uM by SRB assay; type: functional; conditions: read-out: Activity
SK-MEL-28 [14] = assay: Cytotoxicity against human SK-MEL-28 cells assessed as cell growth at 50 uM by SRB assay; type: functional; conditions: read-out: Activity
SF-268 [15] = assay: Cytotoxicity against human SF268 cells assessed as cell growth at 0.05 uM by SRB assay; type: functional; conditions: read-out: Activity
MOLT-4 = assay: Cytotoxicity against human MOLT4 cells assessed as cell growth at 0.5 uM by SRB assay; type: functional; conditions: read-out: Activity
SF-539 = assay: Cytotoxicity against human SF539 cells assessed as cell growth at 0.005 uM by SRB assay; type: functional; conditions: read-out: Activity
HL-60(TB) [16] = assay: Cytotoxicity against human HL-60(TB) cells assessed as cell growth at 0.005 uM by SRB assay; type: functional; conditions: read-out: Activity; method in brief: as §1
MDA-MB-468 [17] = assay: Cytotoxicity against human MDA-MB-468 cells assessed as cell growth at 50 uM by SRB assay; type: functional; conditions: read-out: Activity
OVCAR-8 = assay: Cytotoxicity against human OVCAR8 cells assessed as cell growth at 5 uM by SRB assay; type: functional; conditions: read-out: Activity
NCI-H522 = assay: Cytotoxicity against human NCI-H522 cells assessed as cell growth at 0.05 uM by SRB assay; type: functional; conditions: read-out: Activity
[18] = Cytotoxicity against human Hs578T cells assessed as cell growth at 50 uM by SRB assay; type: functional; conditions: Hs-578T, read-out: Activity; method in brief: as §1
SK-MEL-28 [19] = assay: Cytotoxicity against human SK-MEL-28 cells assessed as cell growth at 0.005 uM by SRB assay; type: functional; conditions: read-out: Activity
UO-31 = assay: Cytotoxicity against human UO31 cells assessed as cell growth at 0.5 uM by SRB assay; type: functional; conditions: read-out: Activity
NCI-H226 = assay: Cytotoxicity against human NCI-H226 cells by SRB assay; type: functional; method in brief: as §2
SF-268 [20] = assay: Cytotoxicity against human SF268 cells by SRB assay; type: functional; method in brief: as §2
K562 [21] = assay: Relative resistance, ratio of IC50 for etoposide-resistant human K/VP.5 cells to IC50 for human K562 cells; type: functional
SNB-75 [22] = assay: Cytotoxicity against human SNB75 cells by SRB assay; type: functional; method in brief: as §2
OVCAR-5 = assay: Cytotoxicity against human OVCAR5 cells assessed as cell growth at 0.5 uM by SRB assay; type: functional; conditions: read-out: Activity
SNB-19 [23] = assay: Cytotoxicity against human SNB19 cells assessed as cell growth at 50 uM by SRB assay; type: functional; conditions: read-out: Activity
SNB-75 [24] = assay: Cytotoxicity against human SNB75 cells assessed as cell growth at 5 uM by SRB assay; type: functional; conditions: read-out: Activity
[25] = read-out: LC50 (the source's name)
[26] = read-out: pLC50 (the source's name) (converted)

With `COc1cc([C@@H]2c3cc4c(cc3[C@@H](NC(=O)CN3CCN(CCCCCCCCCCN5CCN(CC(=O)N[C@@H]6c7cc8c(cc7[C@@H](c7cc(OC)c(O)c(OC)c7)[C@H]7C(=O)OC[C@@H]76)OCO8)CC5)CC3)[C@H]3COC(=O)[C@H]23)OCO4)cc(OC)c1O` the growth at 0.5 µM (NCI-H23) was 25%, the growth at 5 µM (MDA-MB-435 [1]) was -60% and the growth at 5 µM (CCRF-CEM) was -10%. It also gave a growth at 0.005 µM (SNB-75 [2]) of 95%, a growth at 0.005 µM (NCI-H322M [3]) of 96% and a growth at 5 µM (HOP-62 [4]) of -73%. The growth at 0.05 µM (DU-145) was 77%, the growth at 0.005 µM (PC-3) was 99% and the growth at 0.5 µM (HOP-62 [5]) was 23%. It also gave a GI50 (RXF 393; read-out: GI50) of 791 nM, a CC50 (RXF 393; [25]) greater than 50000 nM and a TGI (RXF 393; read-out: TGI) of 2380 nM. It also gave a GI50 (RXF 393; read-out: pGI50 (converted)) of 794 nM, a CC50 (RXF 393; [26]) greater than 50100 nM and a TGI (RXF 393; read-out: pTGI (converted)) of 2400 nM. The growth at 0.005 µM (TK-10 [6]) was 93%, the growth at 5 µM (CAKI-1) was 28% and the growth at 0.05 µM (A498) was 72%. The growth at 50 µM (NCI-H322M [7]) was -23%, the GI50 (TK-10 [8]; read-out: GI50) was 1440 nM and the CC50 (TK-10 [8]; [25]) was 15400 nM. It also gave a TGI (TK-10 [8]; read-out: TGI) of 4570 nM, a GI50 (TK-10 [8]; read-out: pGI50 (converted)) of 1450 nM and a CC50 (TK-10 [8]; [26]) of 15500 nM. The TGI (TK-10 [8]; read-out: pTGI (converted)) was 4570 nM, the growth at 0.05 µM (HL-60(TB) [9]) was 69% and the growth at 0.5 µM (MDA-MB-468 [10]) was 73%. The GI50 (MDA-MB-435 [11]; read-out: GI50) was 295 nM, the TGI (MDA-MB-435 [11]; read-out: TGI) was 1230 nM and the GI50 (MDA-MB-435 [11]; read-out: pGI50 (converted)) was 295 nM. It also gave a TGI (MDA-MB-435 [11]; read-out: pTGI (converted)) of 1230 nM, an IC50 (K562 [12]) of 44 nM and a growth at 50 µM (COLO 205) of -35%. The growth at 0.05 µM (T47D) was 81%, the GI50 (SNB-19 [13]; read-out: GI50) was 352 nM and the CC50 (SNB-19 [13]; [25]) was 2790 nM. The TGI (SNB-19 [13]; read-out: TGI) was 1100 nM, the GI50 (SNB-19 [13]; read-out: pGI50 (converted)) was 355 nM and the CC50 (SNB-19 [13]; [26]) was 2820 nM. For the same molecule, the TGI (SNB-19 [13]; read-out: pTGI (converted)) was 1100 nM, the growth at 0.5 µM (HCT-116) was 78% and the growth at 50 µM (RPMI-8226) was -13%. The growth at 50 µM (SK-MEL-28 [14]) was -83%, the growth at 0.05 µM (SF-268 [15]) was 77% and the growth at 0.5 µM (MOLT-4) was 37%. It also gave a growth at 0.005 µM (SF-539) of 98%, a growth at 0.005 µM (HL-60(TB) [16]) of 96% and a growth at 50 µM (MDA-MB-468 [17]) of -69%. The growth at 5 µM (OVCAR-8) was -28%, the growth at 0.05 µM (NCI-H522) was 39% and the growth at 50 µM [18] was -22%. The growth at 0.005 µM (SK-MEL-28 [19]) was 96%, the growth at 0.5 µM (UO-31) was 76% and the GI50 (NCI-H226; read-out: GI50) was 469 nM. For the same molecule, the CC50 (NCI-H226; [25]) was 22600 nM, the TGI (NCI-H226; read-out: TGI) was 9320 nM and the GI50 (NCI-H226; read-out: pGI50 (converted)) was 468 nM. The CC50 (NCI-H226; [26]) was 22400 nM, the TGI (NCI-H226; read-out: pTGI (converted)) was 9330 nM and the GI50 (SF-268 [20]; read-out: GI50) was 452 nM. The CC50 (SF-268 [20]; [25]) was greater than 50000 nM, the TGI (SF-268 [20]; read-out: TGI) was 1940 nM and the GI50 (SF-268 [20]; read-out: pGI50 (converted)) was 457 nM. The CC50 (SF-268 [20]; [26]) was greater than 50100 nM, the TGI (SF-268 [20]; read-out: pTGI (converted)) was 1950 nM and the “Ratio IC50” value (K562 [21]) was 2.6. The GI50 (SNB-75 [22]; read-out: GI50) was 228 nM, the CC50 (SNB-75 [22]; [25]) was greater than 50000 nM and the TGI (SNB-75 [22]; read-out: TGI) was 2750 nM. It also gave a GI50 (SNB-75 [22]; read-out: pGI50 (converted)) of 229 nM, a CC50 (SNB-75 [22]; [26]) greater than 50100 nM and a TGI (SNB-75 [22]; read-out: pTGI (converted)) of 2750 nM. For the same molecule, the growth at 0.5 µM (OVCAR-5) was 63%, the growth at 50 µM (SNB-19 [23]) was -92% and the growth at 5 µM (SNB-75 [24]) was -12%.
